Screens (PubChem)
Rows were chosen to be rich in hits. Some 2.8% of all compounds tested hit in one or more screens of this group.
CAL PDZ FP-1 – blocks peptide binding to human CAL PDZ domain; 330,000 compounds, 0.02% hits; AID 504414; purified CAL PDZ, TMR-peptide fluorescence polarization, 1 h; inhibition, % at 20 µM;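 active = highest replicate inhibition of at least 40%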
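material = purified tagged CAL PDZ domain construct (CerCALP) | compound dosing = 20 µM, one dose | times = 1 h at RT | measured by = fluorescence polarization from S- and P-plane intensities, G-factor corrected | read-out = inhibition from polarization loss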
SR-BI DiI-HDL act – activators of SR-BI mediated HDL lipid uptake. CHO ldlA[mSR-BI] cells, DiI-HDL uptake fluorescence, 3 h; 100 = double the neutral-control signal. activation, % at 12.5 µM. 320,000 compounds, 0.096% hits. AID 504775;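 active = mean replicate activation of at least 60% and every replicate at or above 60%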
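Material – SR-BI-overexpressing, LDLR-lacking CHO cells · Medium – BSA-supplemented, HEPES-buffered Ham's F12, pH 7.4 · Doses – single concentration · Times – compound with DiI-HDL co-incubation, 3 h at 37 °C · Measured by – bottom-read fluorescence, 550/595 nm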
dFosB act – mouse delta FosB homodimer activation; 340,000 compounds, 0.99% hits; activation, % at 25 µM; P13346; AID 493131; purified delta FosB, TAMRA-CDK5 oligo fluorescence polarization; percent of positive-control signal above neutral wells;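 active = mean activation above about 17%, with every replicate also reaching it, limit read from the data, passing the limit was not always enough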
Target sequence (P13346 whole entry, looked up): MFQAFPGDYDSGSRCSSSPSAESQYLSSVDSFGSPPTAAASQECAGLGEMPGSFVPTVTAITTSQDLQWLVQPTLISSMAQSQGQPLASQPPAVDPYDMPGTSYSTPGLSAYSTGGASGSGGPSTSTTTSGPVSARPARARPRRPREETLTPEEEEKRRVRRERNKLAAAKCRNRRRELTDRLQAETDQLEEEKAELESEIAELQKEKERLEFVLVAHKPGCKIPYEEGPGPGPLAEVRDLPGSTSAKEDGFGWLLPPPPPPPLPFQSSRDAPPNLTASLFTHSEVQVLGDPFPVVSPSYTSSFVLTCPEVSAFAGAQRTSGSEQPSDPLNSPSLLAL
CAL PDZ FP-2 – CAL PDZ (human) peptide binding inhibition; Q9HD26; purified CAL PDZ, TMR-peptide fluorescence polarization, 1 h; inhibition, % at 24.9 µM; 300,000 compounds, 0.92% hits; AID 602252;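 active = mean inhibition of at least 30% with at least half of replicates also reaching 30%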
SR-BI HDL uptake – mouse SR-BI HDL lipid transfer inhibition | Q61009 | ldlA[mSR-BI] CHO cells, DiI-HDL uptake fluorescence, 3 h | inhibition, % at 12.5 µM | 320,000 compounds, 0.96% hits | AID 488896;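 active = mean replicate inhibition of at least 70% and a set share of replicates each scoring 70 or more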
Hits are given with their value; . = inactive; ? = inconclusive; / = not tested or not shown.

SMILES	CAL PDZ FP-1	SR-BI DiI-HDL act	dFosB act	CAL PDZ FP-2	SR-BI HDL uptake
COc1cc2c(cc1NC(=O)C(Cl)Cl)-c1ccc(NC(=O)C(Cl)Cl)cc1C2	.	.	.	.	83
COC(=O)c1ccc(C2c3[nH]c4ccccc4c3C[C@H]3C(=O)N(C4CCN(Cc5ccccc5)CC4)CC(=O)N23)cc1 (some centres undefined)	.	.	55	.	.
COc1ccc(C(=O)Nc2cccc(C(=O)N/N=C/c3ccc(OC)cc3OC)c2)cc1	.	.	?	.	90
COc1ccc(/C=N/NC(=O)c2cccc([N+](=O)[O-])c2)c2ccccc12	.	.	.	.	75
COc1cc(/C=C/C(=O)OCC(=O)Nc2ccc(S(=O)(=O)N3CCCC3)cc2)ccc1O	.	.	.	.	82
COc1ccc(Nc2sc(C(=O)c3ccc(Cl)cc3)c(N)c2C(=O)Nc2ccccc2OC)cc1	.	.	.	.	93
O=C1C2CCCN2C(c2ccc(F)cc2)N1c1ccc(Cl)cc1 (centres undefined)	.	.	.	.	.
CN(Cc1ccccc1)Cc1c(O)ccc2ccccc12	/	.	.	.	.
CCOc1ccc(C(=O)Nc2cccc(-c3nc4cccnc4o3)c2)cc1Cl	/	.	.	.	83
CN(C)CCN1C(=O)c2cccc3cc([N+](=O)[O-])cc(c23)C1=O	.	.	49	.	.
COc1ccc(C(C)=O)cc1COC(=O)c1ccc2c(c1)OCCO2	.	.	.	.	.
Nc1ccc(Oc2cccc(Oc3ccc(N)cc3)c2)cc1	.	.	.	39	.
COc1cc(F)ccc1CN1CCC(n2nccc2NC(=O)C2CCOC2)CC1 (centres undefined)	.	.	.	.	.
CN1CCN(CC(=O)c2ccccc2F)CC1	.	?	.	.	.
CCOC(=O)C1=C(CN2CCC(C)CC2)NC(=O)NC1c1ccc(Cl)cc1 (centres undefined)	.	.	.	.	78
COc1cc(OC)c(OC)cc1/C=N/NC(=O)c1cc(-c2cccn2C)n[nH]1	.	.	.	.	.
Cn1cc(C(=O)c2ccc(Cl)cc2Cl)cc1C(=O)N/N=C(\N)COc1ccc(Cl)cc1Cl	.	.	.	.	83
C[C@@H]1CN[C@@H](CCO)/C1=C\c1ccccc1	.	/	.	.	/
O=[N+]([O-])c1cc(-c2nnc(Nc3ccccc3)c3ccccc23)ccc1N1CCOCC1	.	.	.	.	74
CN(C)c1nc(-c2cccnc2)nc(-c2ccccc2)c1C#N	.	.	.	.	.
COc1ccc2cc(N3CCCC3=O)ccc2c1	.	.	.	85	.
COc1ccc(NC(=O)/C(C#N)=C\c2cc(C)n(-c3ccc(Oc4ccc([N+](=O)[O-])cn4)cc3)c2C)cc1	.	.	.	.	75
O=C(OCC(O)COc1ccccc1)c1ccc([N+](=O)[O-])cc1 (centres undefined)	.	.	.	.	.
Cc1ccc(-c2csc3ncn(CC(=O)O)c(=O)c23)cc1C	/	.	.	.	.
COc1ccc(/C=C2\SC(=O)N(CC(=O)Nc3cccc(C)c3)C2=O)cc1O	.	.	19	.	.
SMILES	CAL PDZ FP-1	SR-BI DiI-HDL act	dFosB act	CAL PDZ FP-2	SR-BI HDL uptake
CCC(=O)Nc1ccc(NC(=S)NC(=O)/C=C/c2ccco2)cc1	.	.	.	.	89
CCN(c1ccccc1)S(=O)(=O)c1ccc(Cl)c(NC(=O)CNC(C)c2ccccc2)c1 (centres undefined)	.	.	.	.	.
O=C(Nc1cc(S(=O)(=O)N2CCOCC2)ccc1OCC(F)(F)F)C1=COCCO1	.	.	.	.	.
CCC(CC)NC(=O)CON=C1c2ccccc2-c2ccccc21	.	.	.	.	72
COc1ccc(-n2nc(C(=O)NCC(=O)N3CCC(C)CC3)c3ccccc3c2=O)cc1	.	.	.	47	.
Cc1ccc(NC(=O)c2nc[nH]c2C(=O)NCCN(CCNC(=O)c2[nH]cnc2C(=O)Nc2ccc(C)cc2)CCNC(=O)c2[nH]cnc2C(=O)Nc2ccc(C)cc2)cc1	.	.	48	.	.
CC1CCc2c(sc(NC(=O)c3ccc(-c4ccccc4[N+](=O)[O-])o3)c2C#N)C1 (centres undefined)	.	.	.	.	90
CCCC(=O)Nc1c(-c2ccccc2Cl)c(=O)c2ccccc2n1C	.	.	.	/	.
COc1ccc2cc(C(c3nnnn3C3CCCCC3)N3CCCCCC3)c3nnnn3c2c1 (centres undefined)	/	.	.	.	80
CCN(CC)C(=O)c1[nH]cnc1C(=O)N[C@@H](Cc1ccccc1)C(=O)OC(C)(C)C	.	.	.	.	.
Cc1ccc(C(=O)N2CCCCC2)cc1NC1=C(Cl)C(=O)N(Cc2ccccc2)C1=O	.	.	.	.	.
C=CCOc1ccc(/C(O)=C2/C(=O)C(=O)N(CCCN3CCOCC3)C2c2ccccc2)cc1 (centres undefined)	.	.	.	.	.
COc1ccc(-c2nn(-c3ccccc3)cc2/C=N/NC(=O)c2cccc(S(=O)(=O)Nc3ccccc3OC)c2)cc1	.	.	.	.	.
Cc1cc(/C=N/NC(=O)c2cccc([N+](=O)[O-])c2)c(C)n1-c1ccc(Cl)cc1Cl	/	.	.	.	89
COc1ccc(-c2noc(-c3ccccc3C(=O)NCC3CCCO3)n2)cc1 (centres undefined)	.	.	.	70	.
O=C(CN1CCN(C(=O)c2ccco2)CC1)Nc1ccc(F)cc1F	.	.	.	89	.
O=C(CCCSc1nnnn1-c1cccc2ccccc12)c1ccc(F)cc1	/	.	.	46	.
COc1ccccc1CC(NC(C)=O)C(=O)NC1CCN(C(=O)c2ccc([N+](=O)[O-])cc2)CC1 (centres undefined)	.	.	.	.	.
COc1ccc(NC(=O)COC(=O)/C=C/c2ccccc2[N+](=O)[O-])cc1	.	.	.	.	.
COc1ccc(CCNc2cc(C)nc3c(-c4ccccc4OC)cnn23)cc1OC	.	.	.	.	91
CN(C1CCCCC1)S(=O)(=O)c1cccc(C(=O)OCC(=O)NC2CCCc3ccccc32)c1 (centres undefined)	.	.	.	.	.
COc1ccc(/C=N/NC(=O)c2ccc(COc3ccccc3Cl)o2)c(OC)c1C	.	.	.	.	76
Cc1nnc(-c2ccccc2)c(=O)n1/N=C/c1c(O)ccc2ccccc12	.	.	.	.	120
COc1ccc(C(=O)O/N=C(\N)c2cccc(C)c2)cc1OC	.	.	.	.	.
O=C1[C@@H]2Cc3c([nH]c4ccccc34)C(c3ccccc3)N2C(=O)CN1C1CCN(Cc2ccccc2)CC1 (some centres undefined)	.	.	.	.	.
SMILES	CAL PDZ FP-1	SR-BI DiI-HDL act	dFosB act	CAL PDZ FP-2	SR-BI HDL uptake
CCN1C(=O)CS/C1=N\S(=O)(=O)c1ccc(Cl)cc1	64	.	.	.	.
CCOC(=O)c1c(C)n(-c2ccc(C)cc2)c2c(C(C(C)=O)C(=O)O)c(Br)c(O)c(O)c12 (centres undefined)	.	.	.	/	.
O=C1OCCC1Sc1nnnn1-c1ccc(Cl)cc1 (centres undefined)	.	.	.	.	.
Cc1cc(C(=O)OCC(=O)Nc2c(Cl)cccc2Cl)c(C)o1	.	.	22	.	.
CN(C)CCN(C(=O)c1ccc2ccccc2c1)c1nc2cc3c(cc2s1)OCCO3	.	.	.	.	.
O=C(CSc1nnnn1-c1ccccc1)Nc1ncc(Cc2cccc(Cl)c2Cl)s1	.	.	77	.	.
